Laboratory results: ChEMBL document CHEMBL1140161, “Structure-activity relationships in 1,4-benzodioxan-related compounds. 9. From 1,4-benzodioxane to 1,4-dioxane ring as a promising template of novel alpha1D-adrenoreceptor antagonists, 5-HT1A full agonists, and cytotoxic agents” (J Med Chem, 2008)

Tests used:
[1] = biological target: T1, 5-hydroxytryptamine receptor 1A (Homo sapiens) (UniProt P08908); assay: Agonist activity at human cloned 5HT1A receptor expressed in human HeLa cell membrane assessed as stimulation of [35S]GTPgammaS binding; format: functional, cell membranes
T1 sequence (whole entry): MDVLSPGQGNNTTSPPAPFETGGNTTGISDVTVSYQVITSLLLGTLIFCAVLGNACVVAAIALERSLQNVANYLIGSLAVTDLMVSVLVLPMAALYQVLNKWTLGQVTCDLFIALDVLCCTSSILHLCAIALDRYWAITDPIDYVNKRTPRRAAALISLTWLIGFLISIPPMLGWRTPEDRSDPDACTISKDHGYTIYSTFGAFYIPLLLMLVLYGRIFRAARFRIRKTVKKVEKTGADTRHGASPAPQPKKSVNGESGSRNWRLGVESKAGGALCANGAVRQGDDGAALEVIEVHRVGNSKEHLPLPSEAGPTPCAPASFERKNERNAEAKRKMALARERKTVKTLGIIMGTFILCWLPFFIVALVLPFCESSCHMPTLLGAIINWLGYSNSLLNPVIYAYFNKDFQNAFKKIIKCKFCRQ
In short: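 Membranes from HeLa cells expressing cloned human 5-HT1A receptor; agonist-stimulated [35S]GTPγS binding measured. pD2 is the negative log of the agonist concentration giving 50% of maximal [35S]GTPγS binding stimulation; values from two to three experiments.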

[2] = biological target: T1, 5-hydroxytryptamine receptor 1A (Homo sapiens); assay: Agonist activity at human cloned 5HT1A receptor expressed in HeLa cell membrane assessed as stimulation of [35S]GTPgammaS binding relative to 5-hydroxytryptamine; format: functional, cell membranes
In short: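 Activation measured as [35S]GTPγS binding in membranes from HeLa cells expressing cloned human 5-HT1A receptor. pD2 is the negative log of agonist concentration giving 50% of maximal stimulation, from two to three experiments agreeing within 20%. Efficacy is given relative to 5-HT.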

[3] = biological target: T2, Alpha-1B adrenergic receptor (Homo sapiens, UniProt P35368); assay: Displacement of [3H]prazosin from human cloned Alpha-1B adrenoceptor expressed in CHO cells; format: cell-based
T2 sequence (P35368 whole entry): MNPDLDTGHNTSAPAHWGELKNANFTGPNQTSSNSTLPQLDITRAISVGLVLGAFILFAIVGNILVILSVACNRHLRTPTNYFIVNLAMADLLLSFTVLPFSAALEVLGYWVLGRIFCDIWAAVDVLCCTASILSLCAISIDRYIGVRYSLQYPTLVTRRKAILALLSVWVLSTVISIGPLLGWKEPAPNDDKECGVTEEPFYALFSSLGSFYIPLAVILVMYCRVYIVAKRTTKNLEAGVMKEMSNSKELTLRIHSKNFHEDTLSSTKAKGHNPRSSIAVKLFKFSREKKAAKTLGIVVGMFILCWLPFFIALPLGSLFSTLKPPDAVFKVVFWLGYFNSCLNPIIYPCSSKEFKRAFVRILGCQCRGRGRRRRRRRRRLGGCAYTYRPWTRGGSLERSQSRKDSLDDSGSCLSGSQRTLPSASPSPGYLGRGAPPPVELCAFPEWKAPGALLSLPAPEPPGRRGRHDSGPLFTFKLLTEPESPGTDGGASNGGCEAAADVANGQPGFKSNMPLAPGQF
In short: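 [3H]prazosin binding to cloned human α1-adrenoceptor subtypes expressed in CHO cell membranes. Affinity reported as pKi for each subtype.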

[4] = biological target: T3, Alpha-1B adrenergic receptor (Rattus norvegicus) (UniProt P15823); assay: Antagonist activity at alpha1B adrenoceptor in Wistar rat spleen assessed as inhibition of (-)-phenylephrine-induced contraction after 30 mins; format: functional, tissue-based
T3 sequence (whole entry): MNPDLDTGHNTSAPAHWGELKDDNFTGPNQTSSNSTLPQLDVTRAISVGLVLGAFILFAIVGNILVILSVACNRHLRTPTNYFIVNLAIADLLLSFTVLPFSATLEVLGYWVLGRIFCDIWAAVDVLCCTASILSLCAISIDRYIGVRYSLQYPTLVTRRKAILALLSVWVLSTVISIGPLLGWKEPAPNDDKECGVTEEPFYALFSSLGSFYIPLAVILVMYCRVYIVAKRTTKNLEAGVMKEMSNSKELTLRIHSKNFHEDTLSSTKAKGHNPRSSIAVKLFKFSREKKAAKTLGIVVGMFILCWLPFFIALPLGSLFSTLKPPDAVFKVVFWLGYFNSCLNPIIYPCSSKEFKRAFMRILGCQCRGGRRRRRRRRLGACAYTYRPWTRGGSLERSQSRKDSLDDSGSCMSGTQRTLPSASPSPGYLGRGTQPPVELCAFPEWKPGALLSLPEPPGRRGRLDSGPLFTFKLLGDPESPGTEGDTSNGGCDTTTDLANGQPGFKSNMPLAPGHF

[5] = system: PC-3; assay: Cytotoxicity against human PC3 cells after 48 hrs by SRB assay; format: functional; conditions: PC-3, 48 h; for CC50: read-out: LC50 (the source's name)
In short: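 PC-3 human prostate cancer cells. Growth measured by sulforhodamine B staining following the NCI protocol. […] Values are means of quadruplicate determinations ± standard error (n = 5).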

[6] = biological target: T4, Alpha-1A adrenergic receptor (Rattus norvegicus) (UniProt P43140); assay: Antagonist activity at alpha1A adrenoceptor in Wistar rat prostatic vas deferens assessed as inhibition of (-)-noradrenaline-induced contraction after 30 mins; format: functional, tissue-based
T4 sequence (whole entry): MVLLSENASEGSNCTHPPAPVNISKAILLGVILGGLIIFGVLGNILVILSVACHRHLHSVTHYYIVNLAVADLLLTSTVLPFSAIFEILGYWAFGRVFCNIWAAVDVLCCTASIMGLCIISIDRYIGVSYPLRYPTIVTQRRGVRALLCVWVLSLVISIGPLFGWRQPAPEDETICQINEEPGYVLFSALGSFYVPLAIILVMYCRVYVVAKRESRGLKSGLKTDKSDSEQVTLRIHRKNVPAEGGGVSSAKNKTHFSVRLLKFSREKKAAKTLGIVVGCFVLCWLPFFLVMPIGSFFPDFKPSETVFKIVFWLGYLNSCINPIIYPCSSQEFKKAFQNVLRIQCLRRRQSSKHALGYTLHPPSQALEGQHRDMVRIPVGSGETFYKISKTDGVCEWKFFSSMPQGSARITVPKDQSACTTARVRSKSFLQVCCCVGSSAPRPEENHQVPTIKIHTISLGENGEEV

[7] = biological target: T5, Alpha-1D adrenergic receptor (Rattus norvegicus) (UniProt P23944); assay: Antagonist activity at Alpha-1D adrenoceptor in Wistar rat thoracic aorta assessed as inhibition of (-)-noradrenaline-induced contraction after 30 mins; format: functional, tissue-based
T5 sequence (whole entry): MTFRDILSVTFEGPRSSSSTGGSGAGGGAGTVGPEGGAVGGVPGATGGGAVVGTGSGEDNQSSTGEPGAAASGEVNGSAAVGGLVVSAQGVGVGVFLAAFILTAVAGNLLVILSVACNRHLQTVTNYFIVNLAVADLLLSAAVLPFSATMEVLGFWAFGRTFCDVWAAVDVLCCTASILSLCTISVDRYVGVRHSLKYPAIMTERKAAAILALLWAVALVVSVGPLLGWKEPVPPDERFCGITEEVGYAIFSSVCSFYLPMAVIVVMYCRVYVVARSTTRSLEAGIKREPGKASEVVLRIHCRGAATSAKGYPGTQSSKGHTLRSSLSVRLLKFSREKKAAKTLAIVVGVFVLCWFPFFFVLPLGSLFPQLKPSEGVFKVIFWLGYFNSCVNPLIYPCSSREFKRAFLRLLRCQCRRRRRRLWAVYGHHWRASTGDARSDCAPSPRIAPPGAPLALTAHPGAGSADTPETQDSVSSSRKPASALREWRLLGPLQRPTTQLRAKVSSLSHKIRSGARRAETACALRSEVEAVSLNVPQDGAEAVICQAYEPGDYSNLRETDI

## NCCc1c[nH]c2ccc(O)cc12
[1]
  pD2: 7.3

## NCCc1c[nH]c2ccc(C(N)=O)cc12
[1]
  pD2: 8.45
[2]
  %max: 96

## CCCN(CCC)C1CCc2cccc(O)c2C1 (configuration not stated) [8-OH-DPAT]
[3]
  Ki: > 1 µM
[2]
  %max: 100

## COc1ccccc1N1CCN(CCN2C(=O)CC3(CCCC3)CC2=O)CC1
[4]
  pKb: 7.48
[1]
  pD2: 9.27
[2]
  %max: 26

## COc1cc2nc(N3CCN(C(=O)C4COc5ccccc5O4)CC3)nc(N)c2cc1OC (configuration not stated) [DOXAZOSIN]
[5]
  GI50: 26.9 µM
  TGI: 49 µM
  CC50: 75.8 µM

## COc1cccc(OC)c1OCCNCC1COc2ccccc2O1 (configuration not stated)
[6]
  pKb: 9.51
[4]
  pKb: 8.16
[7]
  pKb: 8.8
[5]
  GI50: 64.6 µM
  TGI: 199 µM
  CC50: > 200 µM
